# How the values were obtained:
# [1] = system: intestinal mucosa; assay: Intestinal toxicity by histopathological scoring; format: in vivo; conditions: mice, oral, 10 mg/kg/d over 7 days
# Summary of the method: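 Mice given free test compound or cyclodextrin complexes orally at 10 mg/kg/d for 7 days; PBS group included. Intestine fixed in 10% formalin for 24 h, paraffin-embedded, sectioned at 5 μm and H&E stained. Duodenum examined at 20×. Mucosal damage graded: grade 0, normal villi; grade 1, subepithelial Gruenhagen's space at villus tips; higher grades follow.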
# [2] = system: advanced LUAD tumors; conditions: cited from earlier work
# [3] = system: Caco-2 monolayers; assay: Caco-2 permeability assay; format: in vitro ADME, Human
# Summary of the method: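 Caco-2 cells grown in EMEM with 20% FBS and 1% PenStrep, then seeded on inserts for ~20 days to form confluent monolayers. Free test compound or its cyclodextrin complexes added apically; transport followed over 2 h, plus basolateral-to-apical for efflux. Controls: ranitidine (low), warfarin (high), talinolol (P-gp). Papp = (dQ/dt)/(C0×A); efflux ratio = Papp(B→A)/Papp(A→B). Integrity by TEER with lucifer yellow transport.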
# [4] = cited from earlier work
# [5] = system: intestine; conditions: mouse, in vivo, 10 mg/kg; cited from earlier work
smiles,measurement,setting,value
Cc1cc(-c2ncc(CC(=O)Nc3ccc(-c4cnccn4)cn3)cc2C)ccn1 [LGK974],intestinal mucosal damage (histopathological scoring),[1],Intestinal mucosal damage was observed
same,effect in mice with advanced LUAD tumors,[2],"suppressed Wnt target genes, inhibited tumor growth and proliferation, and extended survival"
same,permeability across Caco-2 monolayers,"[3]; A → B and B → A, 2 h",high permeability
same,transepithelial electrical resistance (TEER) after treatment,"[3]; Caco-2 monolayers, 2 h treatment",did not decrease significantly
same,solubility in aqueous environments,[4],poorly soluble
same,intestinal toxicity on oral administration,[5],induces intestinal toxicity
